Shown are actives, neighbours in structure and some others; about 1.3% of the full set was active somewhere.
aDG glyco up – alpha-DG glycosylation activation | Pro5-aDG cells, alpha-DG glycosylation AlphaScreen (IIH6); 0% Pro5, 100% B10-LARGE cell signal | 360,000 tested, 0.22% active | activation, % at 10 µM;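 active = activation of at least 8% versus controls, or a plate z-score of at least 8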;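 note: Pro5 are CHO cells carrying HIG-tagged alpha-DG that lacks glycosylation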
CSN deneddyl inh – inhibitors of human CSN-mediated cullin deneddylation; Q92905; Purified CSN, SCF-Nedd8-OG deneddylation, fluorescence polarization; inhibition, % at 12.5 µM; 360,000 tested, 0.38% active; AID 651999;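 active = pattern-corrected inhibition above about 35%, with an unprinted fluorescence ratio check between 0.5 and 1.5, limit read from the data, passing the limit was not always enough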
Target sequence (Q92905 whole entry, looked up, one chain of several): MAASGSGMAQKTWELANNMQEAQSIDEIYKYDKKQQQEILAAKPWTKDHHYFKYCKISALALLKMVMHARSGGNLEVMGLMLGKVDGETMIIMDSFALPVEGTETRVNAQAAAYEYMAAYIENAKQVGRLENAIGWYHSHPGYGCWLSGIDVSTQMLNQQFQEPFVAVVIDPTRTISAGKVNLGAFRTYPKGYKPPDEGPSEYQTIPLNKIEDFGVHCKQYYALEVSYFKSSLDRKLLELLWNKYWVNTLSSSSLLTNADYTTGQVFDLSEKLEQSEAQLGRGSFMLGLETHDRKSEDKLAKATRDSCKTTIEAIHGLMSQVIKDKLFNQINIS
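Assay system: Purified human Csn5 enzyme expressed in HEK293T cells | Amount: Enzyme 0.24 nM | Measured by: Fluorescence polarization readout | Medium: Tris/NaCl/DTT buffer, pH 7.5 | Compound dosing: One concentration, 12.5 µM, 0.25% DMSO | Times: 90 min incubation of compound, enzyme and substrate at room temperature | Control set: no-enzyme wells high, enzyme-with-substrate wells low | Read-out: % inhibition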
HNF4A DNA FP – change in binding of human HNF4 alpha to DNA; P41235; HNF4a-FITC DNA binding, fluorescence polarization, 1 h; activity change, % at 10 µM; 360,000 tested, 0.3% active; AID 1224865; in the data active = activity change above about 30%, passing the limit was not always enough
Rpn11 block – inhibitors of human proteasome Rpn11 | O00487 | human 26S proteasome, Ub4-pepOG fluorescence polarization; 20S core pre-blocked with epoxomicin | inhibition, % at 20 µM | 360,000 tested, 0.59% active | AID 588493;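 active = inhibition at 20 µM, scaled to each plate's controls, above about 33%, limit read from the data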
Target sequence (O00487 whole entry, looked up): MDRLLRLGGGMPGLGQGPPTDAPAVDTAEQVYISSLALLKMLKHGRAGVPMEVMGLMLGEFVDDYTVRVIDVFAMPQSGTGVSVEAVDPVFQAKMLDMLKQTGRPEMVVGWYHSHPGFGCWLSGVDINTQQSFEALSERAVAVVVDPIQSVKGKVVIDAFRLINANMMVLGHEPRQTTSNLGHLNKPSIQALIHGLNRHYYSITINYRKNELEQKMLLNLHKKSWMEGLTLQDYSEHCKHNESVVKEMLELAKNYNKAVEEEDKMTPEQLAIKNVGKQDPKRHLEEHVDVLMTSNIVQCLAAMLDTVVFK
XiGFP reactiv – X-chromosome reactivation activator. XiGFP mouse fibroblasts, % GFP-positive cells imaging, 3 d; cells co-treated with 5-aza-dC sensitizer; scaled so ellipticine positive control = 100%. 360,000 tested, 0.055% active. activation, % at 7.58 µM;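 active = mean normalized replicate activation at least 10% and every replicate at or above 10%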
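Assay system: SV40-immortalized XiGFP fibroblast cells, line 68-5-11; buffer or medium: DMEM plus 5-aza-dC sensitizer; compound: one concentration, pinned; timing: compounds 3 days, fix/stain 15 min at room temperature; benchmarks: positive control ellipticine, 6 µM final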
TPT1 inh – inhibitors of Candida albicans tRNA 2'-phosphotransferase TPT1; recombinant caTPT1, FP RNA substrate dephosphorylation; inhibition, % at 5 µM; 300,000 tested, 0.81% active;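 active = inhibition above the mean of all tested compounds plus 3 SD, set per screening campaign, cut at about 24% in these data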
caTPT1 confirm – TPT1 (C. albicans) inhibition, confirmation. shares compounds with TPT1 inh. recombinant caTPT1, fluorescence polarization, RNase T1 coupled. inhibition, % at 5 µM. 2,400 tested, 74% active. AID 2149;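 active = inhibition above the primary screen limit, the mean inhibition of all tested compounds plus 3 SD, cut at about 25% in these data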
RNase T1 inh – counter-screen for TPT1 inhibitors: inhibitors of Aspergillus oryzae RNase T1; shares compounds with TPT1 inh; RNase T1 cleavage, fluorescence polarization, 1536-well; inhibition, % at 5 µM; 2,400 tested, 83% active;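 active = inhibition above the solvent-only control well mean plus 3 SD, limit set per screening run, cut at about 23% in these data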;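 note: inhibitors block cleavage so intact labeled substrate keeps polarization high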
Numbers stand for hits.

What do the screens show for `CC1C/C(=C/c2cccs2)C(=O)/C(=C/c2cccs2)C1` (stereo unspecified)?
aDG glyco up: inactive; CSN deneddyl inh: inactive; HNF4A DNA FP: inactive; Rpn11 block: inactive; XiGFP reactiv: inactive; TPT1 inh: 25.6; caTPT1 confirm: inactive; RNase T1 inh: inactive

Results for CCN1C(=O)/C(=C2/Sc3ccccc3N2CC)SC1=S ?
aDG glyco up: inactive; CSN deneddyl inh: inactive; HNF4A DNA FP: inactive; XiGFP reactiv: inactive; TPT1 inh: inactive

How did CCOC(=O)N1CCN(C(=O)c2cc(OCC)c(OCC)c(OCC)c2)CC1 do in these assays?
aDG glyco up: inactive; CSN deneddyl inh: inactive; HNF4A DNA FP: inactive; Rpn11 block: inactive; XiGFP reactiv: inactive; TPT1 inh: inactive

Results for CN(C)CC(=O)N[C@@H]1CC[C@@H](CCn2cc(CN(C)C)nn2)O[C@@H]1CO ?
XiGFP reactiv: inactive

What do the screens show for `C[C@@H]1CCCCO[C@H](CN(C)S(=O)(=O)c2cn(C)cn2)[C@H](C)CN([C@@H](C)CO)C(=O)c2cc(NS(=O)(=O)c3cccs3)ccc2O1`?
XiGFP reactiv: inactive

How did O=C1c2ccccc2S(=O)(=O)c2cc(N3CCN(C(=O)c4ccccc4)CC3)ccc21 do in these assays?
XiGFP reactiv: inactive; TPT1 inh: 35; caTPT1 confirm: 61; RNase T1 inh: 70

How did N#CC1=C(N)SC(N)=C(C#N)C1c1cccc(O)c1 do in these assays?
aDG glyco up: inactive; CSN deneddyl inh: inactive; HNF4A DNA FP: inactive; TPT1 inh: 99.7; caTPT1 confirm: 107.8; RNase T1 inh: 111.7

Results for O=C(Nc1ccccc1)c1ccc(NCCc2ccccc2)c([N+](=O)[O-])c1 ?
aDG glyco up: inactive; CSN deneddyl inh: inactive; HNF4A DNA FP: inactive; XiGFP reactiv: inactive; TPT1 inh: 45; caTPT1 confirm: 105; RNase T1 inh: 115

What do the screens show for `CC(CCCC(C)(C)O)NC(=O)c1cc(COc2ccc3ncccc3c2)on1` (stereo unspecified)?
aDG glyco up: inactive; CSN deneddyl inh: inactive; HNF4A DNA FP: inactive; Rpn11 block: inactive; XiGFP reactiv: inactive; TPT1 inh: inactive

Results for CCCCc1ccc(C2C(C#N)=C(N)SC(N)=C2C#N)s1 ?
TPT1 inh: 136.7; caTPT1 confirm: 63.6; RNase T1 inh: 76.2

Results for C[C@@H]1CN([C@H](C)CO)S(=O)(=O)c2ccc(C#C[C@@H](C)O)cc2O[C@@H]1CN(C)C(=O)CN(C)C ?
XiGFP reactiv: inactive

How did COc1ccccc1NC(=O)Nc1sccc1-c1nc2ccccc2s1 do in these assays?
aDG glyco up: inactive; CSN deneddyl inh: inactive; HNF4A DNA FP: inactive; Rpn11 block: inactive; XiGFP reactiv: inactive; TPT1 inh: 33; caTPT1 confirm: 34; RNase T1 inh: 49

How did Cc1[nH][nH]c(=O)c1C=Nc1ccc(C(F)(F)F)cc1 do in these assays?
aDG glyco up: inactive; CSN deneddyl inh: inactive; HNF4A DNA FP: inactive; Rpn11 block: inactive; XiGFP reactiv: inactive; TPT1 inh: inactive

How did COc1ccc(C2C(C#N)=C(N)SC(N)=C2C#N)cc1OC do in these assays?
aDG glyco up: inactive; CSN deneddyl inh: inactive; HNF4A DNA FP: inactive; TPT1 inh: 102.7; caTPT1 confirm: 70.6; RNase T1 inh: 81.5

Results for Cc1ccc(C2C3=C(CCCC3=O)OC3=C2C(=O)CCC3)cc1 ?
aDG glyco up: inactive; CSN deneddyl inh: inactive; HNF4A DNA FP: inactive; Rpn11 block: inactive; XiGFP reactiv: inactive; TPT1 inh: 54; caTPT1 confirm: inactive; RNase T1 inh: inactive

What do the screens show for `N#C/C(=C\c1ccccc1OCC(=O)O)c1nc2ccccc2[nH]1`?
aDG glyco up: inactive; CSN deneddyl inh: inactive; HNF4A DNA FP: inactive; Rpn11 block: inactive; XiGFP reactiv: inactive; TPT1 inh: inactive

How did C[C@H]1CN([C@@H](C)CO)C(=O)c2cc(C3=CCCC3)cnc2O[C@H]1CN(C)Cc1ccccn1 do in these assays?
XiGFP reactiv: inactive

What do the screens show for `CCOCC(=O)Nc1nc2ccc(C)cc2s1`?
aDG glyco up: inactive; CSN deneddyl inh: inactive; HNF4A DNA FP: inactive; Rpn11 block: inactive; TPT1 inh: inactive

What do the screens show for `O=C1/C(=C/c2ccc(Br)cc2)Oc2cc(O)ccc21`?
aDG glyco up: inactive; CSN deneddyl inh: inactive; HNF4A DNA FP: inactive; Rpn11 block: inactive; XiGFP reactiv: inactive; TPT1 inh: 63; caTPT1 confirm: 77; RNase T1 inh: 79

What do the screens show for `Cc1cc(C)n(Cc2ccc(C(=O)N/N=C/c3ccc(-c4ccc([N+](=O)[O-])cc4)o3)o2)n1`?
aDG glyco up: inactive; CSN deneddyl inh: inactive; HNF4A DNA FP: inactive; XiGFP reactiv: inactive; TPT1 inh: 76.0; caTPT1 confirm: 64.8; RNase T1 inh: 24.8

Results for CN=c1scc(-c2ccccc2F)n1/N=C/c1ccc[nH]1 ?
aDG glyco up: inactive; CSN deneddyl inh: inactive; HNF4A DNA FP: inactive; Rpn11 block: inactive; XiGFP reactiv: inactive; TPT1 inh: 50.4; caTPT1 confirm: 27.4; RNase T1 inh: 36.3

What do the screens show for `C=CCN1C(=O)/C(=C/c2ccc(-c3ccc(F)cc3)o2)SC1=S`?
aDG glyco up: inactive; CSN deneddyl inh: inactive; HNF4A DNA FP: inactive; Rpn11 block: inactive; XiGFP reactiv: inactive; TPT1 inh: 81; caTPT1 confirm: 115; RNase T1 inh: 120

How did CCC(CO)Oc1cc(NC(=O)c2ccc(F)cc2)c2ncn(C(C)C)c2c1 (stereo unspecified) do in these assays?
aDG glyco up: inactive; CSN deneddyl inh: inactive; HNF4A DNA FP: inactive; Rpn11 block: inactive; XiGFP reactiv: inactive

How did COC(=O)c1ccc2c(c1)C(=O)/C(=C/c1ccc(O)cc1)O2 do in these assays?
aDG glyco up: inactive; CSN deneddyl inh: inactive; HNF4A DNA FP: inactive; Rpn11 block: inactive; XiGFP reactiv: inactive; TPT1 inh: 28; caTPT1 confirm: inactive; RNase T1 inh: 28

What do the screens show for `C=CCNC(=O)c1cc2c(=O)c3ccccc3oc2nc1C`?
aDG glyco up: inactive; CSN deneddyl inh: inactive; HNF4A DNA FP: inactive; Rpn11 block: inactive; XiGFP reactiv: inactive; TPT1 inh: 48; caTPT1 confirm: inactive; RNase T1 inh: inactive

How did CC(C)CC#Cc1cnc2c(c1)C(=O)N([C@H](C)CO)C[C@@H](C)[C@@H](CN(C)C(=O)c1ccc3c(c1)OCO3)O2 do in these assays?
XiGFP reactiv: inactive

Results for O=S(=O)(Nc1nc2ccccc2s1)c1cc(F)ccc1F ?
aDG glyco up: inactive; CSN deneddyl inh: inactive; HNF4A DNA FP: inactive; Rpn11 block: inactive; XiGFP reactiv: inactive; TPT1 inh: inactive

How did COc1ccc(-n2c(NC(=O)c3ccco3)c(C#N)c3nc4ccccc4nc32)cc1 do in these assays?
aDG glyco up: inactive; CSN deneddyl inh: 38; HNF4A DNA FP: inactive; Rpn11 block: inactive; TPT1 inh: 36; caTPT1 confirm: 45; RNase T1 inh: 55

Screening data (PubChem BioAssay)
